# APP 5'UTR act – APP 5'UTR luciferase reporter activation; activation, % at 2 µM; AID 1276; actives 1% (n = 190,000); SH-SY5Y APP 5'UTR luciferase reporter, luminescence; zero percent = DMSO vehicle wells;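 active = activation above a set limit, based on mean plus 3 SD of controls, cut at about 140% in these data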
# STAT1 act-1 – activators of IFN-gamma induced STAT1 signaling. NIH 3T3 STAT1-luciferase reporter, luminescence; 100% = IFN-gamma alone, no compound. activation (% of control), % at 5.5 µM. actives 2.6% (n = 200,000);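 active = activation above the screen-wide mean activation plus 3 SD, cut at about 130% in these data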;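 note: raw ratio to IFN-gamma control signal so 100% means no change and 0% no light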
# STAT3 inh-1 – STAT3 signaling inhibition; actives 0.89% (n = 190,000); U3A cells, IL-6 STAT3-luciferase reporter, luminescence; host cell line lacks STAT1; AID 862; inhibition, % at 5.5 µM;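 active = inhibition above the mean inhibition across all screened compounds plus 3 SD, cut at about 44% in these data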;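 note: 0% = DMSO only wells and 100% = 100 µM nifuroxazide control wells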
# STAT3 act-1 – activators of IL-6 induced STAT3 signaling | U3A cells, IL-6 STAT3-luciferase reporter, luminescence; 100% = signal with IL-6 EC80 alone | AID 871 | actives 0.91% (n = 190,000) | activation (% of control), % at 5.6 µM;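 active = activation above the screen-wide mean of compound activation plus 3 SD, cut at about 130% in these data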;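 note: 0% = background luminescence of wells with medium and substrate only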
#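 Test system: Human STAT1-deficient U3A cells with stable STAT3-luciferase reporter | Also added: Interleukin-6, 33 ng/mL | Timing: Compound pre-incubation 1 h before IL-6, then 6 h stimulation at 37 °C | Technique: Luciferase reporter luminescence | Read-out: Percent of IL-6-only median luminescence | Benchmarks: IL-6-only wells as 100% reference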
# STAT1 inh – inhibitors of IFN-gamma induced STAT1 signaling; NIH 3T3 STAT1-luciferase reporter, luminescence; inhibition, % at 5.5 µM; actives 0.35% (n = 200,000); AID 920;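 active = inhibition above a set limit, the mean inhibition across all tested compounds plus 3 SD, cut at about 34% in these data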;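 note: 0% = IFN-gamma with DMSO and 100% = IFN-gamma with 300 µM nifuroxazide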
# NF-kB neuron act – raises NF-kB expression in human neuronal cells | NF-kB reporter expression; hits give high values | fold change at 12.5 µM | actives 1.6% (n = 190,000); in the data active = fold change above about 3.3
# STAT3 inh-2 – confirmation of STAT3 signaling inhibitors | shares compounds with STAT3 inh-1 | U3A cells, IL-6 STAT3 luciferase reporter, luminescence; cell line lacks STAT1 | inhibition, % at 5.7 µM | actives 45% (n = 1,200);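 active = inhibition above the hit cutoff computed for the primary STAT3 screen, cut at about 44% in these data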;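 note: 0% = IL-6 plus DMSO and 100% = IL-6 plus nifuroxazide control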
# NFkB inh STAT3ct – counter-screen for STAT3 inhibitors: NF-kappaB inhibition. shares compounds with STAT3 inh-1. HEK293T NF-kB luciferase reporter, TNF-alpha induced. inhibition, % at 5.7 µM. actives 36% (n = 1,200). AID 1308;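 active = inhibition above the mean of solvent-only control wells plus 3 SD, cutoff set per campaign, cut at about 13% in these data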;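 note: 0% = TNF-alpha with DMSO and 100% = TNF-alpha with MG high control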
# STAT1 inh STAT3c – inhibits STAT1, counter-screen to STAT3 inhibitors; shares compounds with STAT3 inh-1; NIH 3T3 STAT1-luciferase reporter, IFN-gamma induced, luminescence; inhibition, % at 5.7 µM; actives 27% (n = 1,200);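 active = inhibition above the mean plus 3 SD of solvent-only control wells, limit set per screening run, cut at about 16% in these data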;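 note: 0% = DMSO with IFN-gamma and 100% = nifuroxazide control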
# STAT3 act-2 – STAT3 activation, confirmation assay; shares compounds with STAT3 act-1; U3A STAT3-luciferase reporter, IL-6 potentiation, luminescence; U3A cells lack STAT1; 100 means same as IL-6 alone; potentiation (% of control), % at 5.7 µM; actives 64% (n = 1,200);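 active = percent activation of the STAT3 luciferase reporter above a set limit taken from the earlier primary screen, cut at about 130% in these data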;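 note: 0% = background signal of medium plus substrate and 100% = median of IL-6 with DMSO wells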
# NFkB act STAT3ct – NF-kappaB activation in STAT3 activator counter-screen | shares compounds with STAT3 act-1 | human cells, NF-kappaB reporter activation | activation (% of control), % at 5.7 µM | actives 11% (n = 1,200) | AID 1309; in the data active = activation above about 120%;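 note: reporter induced by TNF-alpha stimulation; 100% = median of stimulated DMSO wells and 0% = no signal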
# STAT1 act-2 – activates STAT1, counter-screen to STAT3 activators. shares compounds with STAT3 act-1. NIH 3T3 STAT1-luciferase reporter, IFN-gamma, luminescence. activation (% of control), % at 5.7 µM. actives 13% (n = 1,200);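 active = activation above the solvent-only control well mean plus 3 SD, set per screening run, cut at about 120% in these data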;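 note: 100% = IFN-gamma with DMSO median signal so 100% means no change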
# STAT1 act conf – confirmation of STAT1 signaling activators. shares compounds with STAT1 act-1. NIH 3T3 STAT1-luciferase reporter, IFN-gamma potentiation, luminescence; 100% = IFN-gamma EC80 alone, no compound. activation (% of control), % at 5.7 µM. actives 97% (n = 1,200). AID 1262;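 active = activation above a set limit carried over from the earlier primary STAT1 screen, cut at about 140% in these data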;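 note: simple ratio to median IFN-gamma plus DMSO wells so 0% means no light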
# NFkB act STAT1ct – counter-screen for STAT1 activators: NF-kappaB activation | shares compounds with STAT1 act-1 | HEK293T NF-kB luciferase reporter, TNF-alpha stimulated, luminescence; 100% = TNF-alpha with vehicle only | activation (% of control), % at 5.7 µM | actives 43% (n = 1,200);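 active = activation above the mean of solvent-only control wells plus 3 SD, set per campaign, cut at about 130% in these data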;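 note: TNF-alpha given at a submaximal dose yielding about 80% of full reporter signal; values are well signal over median control so 100% means no change and 0% no light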
# STAT3 act 2 – activates human STAT3, counter-screen to STAT1 activators; shares compounds with STAT1 act-1; U3A cells STAT3-luciferase reporter, IL-6, luminescence; cells lack STAT1; 100 = IL-6 alone, no compound effect; activation (% of control), % at 5.7 µM; actives 46% (n = 1,200);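 active = activation above the solvent-only control well mean plus 3 SD, set per plate batch, cut at about 110% in these data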;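 note: 0% = no luminescence and 100% = median IL-6 plus DMSO wells; higher means more STAT3 reporter activation so hits are non-selective activators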
# * marks the source's active call; other numbers are inactive results; · = no result shown. The list is not random: actives were taken first. Their share in the collection is about 4.9%.
SMILES,APP 5'UTR act,STAT1 act-1,STAT3 inh-1,STAT3 act-1,STAT1 inh,NF-kB neuron act,STAT3 act-2,NFkB act STAT3ct,STAT1 act-2,others
CCCc1cc(C(=O)Nc2cc(OC)c(Cl)cc2OC)no1,1.2,98.1,-73.9,166.3*,2.1,1.97,162.5*,102.9,102.8,
COc1ccc(NC(=O)CN2CCN(C3c4ccccc4-c4ccccc43)CC2)cc1,-13.5,98.6,-4.0,106.1,1.6,1.21,·,·,·,
Cc1nn(-c2ccccc2)c2sc(C(=O)N3CCOCC3)cc12,73.0,120.9,-85.5,176.6*,-22.7,1.98,188.7*,128.9*,135.4*,
CCCC1=NN(C(=O)C(=O)Nc2ccc(Br)cc2)C(O)(C(F)(F)F)C1 (stereo not drawn),0.7,97.2,12.8,95.9,1.0,1.43,·,·,·,
O=C(NCC1CCCO1)c1cc(C(=O)C2CCCCC2)c[nH]1 (stereo not drawn),-5.4,104.4,0.3,99.5,-4.6,0.9,·,·,·,
Cc1cnc(NC(=O)c2sc3ccccc3c2Cl)s1,106.9,158.9*,63.9*,46.2,-64.9,4.57*,·,·,·,STAT3 inh-2=15.3;NFkB inh STAT3ct=24.2*;STAT1 inh STAT3c=-50.3;STAT1 act conf=172.3*;NFkB act STAT1ct=70.9;STAT3 act 2=79.1
COc1ccc(NC(=O)CC23CC4CC(CC(C4)C2)C3)cn1,7.5,109.7,5.5,97.2,-12.1,0.86,·,·,·,
CCSc1nc2sc3c(c2c(=O)[nH]1)CCc1ccccc1-3,-16.8,100.6,-46.1,143.8*,-0.7,0.75,152.3*,109.0,93.9,
COCCSc1ccccc1C(=O)NCCc1ccccc1,-7.2,97.0,-47.8,137.8*,3.3,0.97,149.0*,105.7,97.2,
O=C(c1ccc(Cl)cc1)c1cnc(-c2ccc(Cl)cc2)s1,12.3,90.3,11.8,91.9,10.9,1.09,·,·,·,
N#C/C(=C\c1ccc(N2CCOCC2)o1)c1nc2ccccc2[nH]1,155.7*,160.1*,66.0*,44.9,-65.7,2.6,·,·,·,STAT3 inh-2=13.8;NFkB inh STAT3ct=-28.0;STAT1 inh STAT3c=-162.9;STAT1 act conf=254.8*;NFkB act STAT1ct=113.3;STAT3 act 2=90.2
CN(C)CCCOc1nc2c(c(=O)n(C)c(=O)n2C)n1C,3.8,99.8,7.9,96.0,0.3,1.05,·,·,·,
CCOC(=O)/C(C#N)=C\c1cc(C)n(-c2ccccc2)c1C,135.5*,164.8*,44.9*,64.1,-71.0,0.62,·,·,·,STAT3 inh-2=-0.2;NFkB inh STAT3ct=-35.5;STAT1 inh STAT3c=-148.9;STAT1 act conf=237.9*;NFkB act STAT1ct=113.3;STAT3 act 2=115.4*
